A selection: hits, their analogues and other compounds. The true share with any hit is near 3.7%.
KCNQ1 inh – inhibitors of human KCNQ1 potassium channel | P51787 | CHO-K1 KCNQ1, FluxOR thallium flux fluorescence; hits give high values | B-score at 10 µM | 310,000 compounds, 1.3% hits | AID 2642;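 active means compounds whose thallium flux B-score, printed positive for inhibition, exceeds three library SD while starting fluorescence stays within three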;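 further: channel opened by potassium depolarization with thallium stimulus after 20 min compound exposure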
hERG protect – shields human hERG channel from block by proarrhythmic agents; AID 1511; CHO-hERG, FluxOR thallium flux, dofetilide IC70 present; activation (rescue from dofetilide block), less the hit threshold, % at 10 µM; 310,000 compounds, 0.51% hits;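 active means activation above the mean of controls blocked by dofetilide plus 5 SD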;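 further: thallium influx through hERG after potassium depolarization seen as dye fluorescence rise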
KCNK9 inh – human KCNK9 channel inhibition. HEK293 KCNK9, FluxOR thallium flux fluorescence; hits give low values. B-score at 10 µM. 310,000 compounds, 1.2% hits. AID 488922;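 active means ratio B-score over 3 SD below the library mean, with starting fluorescence within 5 SD of its mean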;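 further: negative B-score means less thallium flux so channel inhibition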
Target sequence (Q9NPC2 whole entry, looked up): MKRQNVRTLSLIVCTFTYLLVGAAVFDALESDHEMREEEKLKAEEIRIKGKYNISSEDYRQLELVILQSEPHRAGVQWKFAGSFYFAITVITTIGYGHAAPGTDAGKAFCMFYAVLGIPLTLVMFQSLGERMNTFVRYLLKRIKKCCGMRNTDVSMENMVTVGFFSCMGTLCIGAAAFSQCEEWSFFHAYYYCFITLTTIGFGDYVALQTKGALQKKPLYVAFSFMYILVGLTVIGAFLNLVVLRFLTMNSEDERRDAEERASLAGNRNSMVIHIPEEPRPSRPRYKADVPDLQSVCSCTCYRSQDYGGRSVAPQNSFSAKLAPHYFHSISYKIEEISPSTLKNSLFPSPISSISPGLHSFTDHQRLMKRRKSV
KCNK3 block – human KCNK3 channel inhibition, primary screen; 340,000 compounds, 0.84% hits; CHO-KCNK3 thallium flux, FluxOR fluorescence; hits give low values; B-score at 10 µM;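 active means B-score under library mean minus 4 SD, starting fluorescence ratio at most library mean plus 5 SD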;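 further: more negative B-score means stronger inhibition of thallium flux through KCNK3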
Target sequence (O14649 whole entry, looked up): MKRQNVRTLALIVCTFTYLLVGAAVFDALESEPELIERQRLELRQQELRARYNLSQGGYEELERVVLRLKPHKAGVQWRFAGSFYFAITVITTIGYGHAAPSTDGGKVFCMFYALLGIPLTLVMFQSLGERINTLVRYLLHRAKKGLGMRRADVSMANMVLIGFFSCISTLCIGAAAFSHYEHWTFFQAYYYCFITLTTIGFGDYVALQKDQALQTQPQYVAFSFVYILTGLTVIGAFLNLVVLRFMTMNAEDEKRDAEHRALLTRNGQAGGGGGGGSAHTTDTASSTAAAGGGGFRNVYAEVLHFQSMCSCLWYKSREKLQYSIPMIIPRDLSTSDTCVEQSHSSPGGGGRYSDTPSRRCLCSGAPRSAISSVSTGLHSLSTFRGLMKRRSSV
KCNQ1 act – potentiators or activators of human KCNQ1 potassium channel; CHO-K1 KCNQ1, thallium flux FluxOR fluorescence; hits give high values; B-score at 10 µM; 310,000 compounds, 0.35% hits; AID 2648;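 active means fluorescence ratio B-score, a plate-corrected score, at least three library SD, with initial intensity B-score within 5 SD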
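Doses: Single concentration per compound, DMSO matched to controls | Test system: KCNQ1-transfected CHO-K1 cells | Timing: 90 min dye loading and 20 min compound exposure, both at room temperature | Measured by: Kinetic FluxOR thallium fluorescence, 10-s 1-Hz baseline, 110-s post-stimulus read | Medium: Assay buffer with matched DMSO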
Kir21 block – inhibitors of mouse Kir2.1 inward-rectifier potassium channel; B-score at 10 µM; 310,000 compounds, 0.85% hits; P35561; AID 1672; HEK293-Kir2.1, FluxOR thallium flux fluorescence; hits give low values;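 active means fluorescence ratio B-score at or below minus 3 SD of library scores, with starting-brightness B-score within 2 SD, cut at about -4.2 in these data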;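 further: channel flux triggered by added potassium and thallium sulfate stimulus; B-score of peak minus minimum fluorescence over baseline after thallium stimulus; more negative B-score means stronger Kir2.1 block with less thallium influx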
KCNQ1 inh valid – human KCNQ1 channel inhibition, validation assay. shares compounds with KCNQ1 inh. KCNQ1 cell line, FluxOR thallium flux fluorescence. inhibition, % at 10 µM. 1,600 compounds, 93% hits. AID 588353;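 active means primary screen active, with duplicate mean exceeding buffer control mean plus 3 SD of buffer wells, cut at about 28% in these data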;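 further: 0% = buffer control ratio and 100% = XE991 inhibitor control ratio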
CHO KCNQ1 ctr – activity in parental CHO cells lacking KCNQ1; shares compounds with KCNQ1 inh; parental CHO-K1, FluxOR thallium flux fluorescence ratio; hits give low values; zero means no signal rise above baseline; fluorescence ratio (Tl flux) at 10 µM; 1,600 compounds, 21% hits; AID 588366;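 active means mean of duplicate thallium-flux fluorescence ratios in parental host cells more than 5 SD below the buffer control mean, cut at about 0.38 in these data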;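 further: ratio is peak minus minimum fluorescence divided by baseline fluorescence; actives read low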
KCNQ1 ephys val – confirmation of human KCNQ1 potassium channel inhibitors by electrophysiology. shares compounds with KCNQ1 inh. KCNQ1-CHO cells, automated patch clamp current. calls only at 10 µM. 490 compounds, 20% hits;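 active means KCNQ1 current drop exceeding 3 SD of negative control wells, seen in both duplicate runs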;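 further: steady state current during a 2 s step from -80 to +40 mV; negative values mean current inhibition and positive values mean potentiation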
KCNQ2 spec – KCNQ1 inhibitor that also blocks rat KCNQ2 channel; shares compounds with KCNQ1 inh; inhibition, % at 10 µM; 1,600 compounds, 71% hits; KCNQ2 cells, FluxOR thallium flux fluorescence;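 active means mean percent inhibition of the KCNQ2 thallium signal more than 5 SD above the buffer-only control wells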;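 further: KCNQ2 expressed in CHO cells; 0% = buffer control wells and 100% = XE-991 inhibitor control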
KCNQ1 KCNE1 spec – KCNQ1 inhibitor that also blocks human KCNQ1/KCNE1 channel. shares compounds with KCNQ1 inh. KCNQ1/KCNE1 cells, FluxOR thallium flux fluorescence. inhibition, % at 10 µM. 1,600 compounds, 77% hits. AID 652147;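 active means mean percent inhibition of duplicate wells above the buffer-only control mean plus 3 SD of those controls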;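 further: 0% = buffer only wells and 100% = XE-991 inhibitor control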
KCNK9 inh conf – confirmation of human KCNK9 potassium channel inhibitors; inhibition, % at 10 µM; HEK293 KCNK9 cells, FluxOR thallium flux fluorescence; 4,900 compounds, 43% hits; AID 492992; shares compounds with KCNK9 inh;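 active means thallium signal inhibited by more than 5 SD of the compound-free buffer control wells, on both duplicate plates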;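 further: 0% = assay buffer control wells without compound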
Kir21 sel – mouse Kir2.1 off-target activity of KCNK9 modulators; shares compounds with KCNK9 inh; Kir2.1 cells, FluxOR thallium flux fluorescence; inhibition, % at 10 µM; 4,900 compounds, 4% hits; AID 492993;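 active means thallium signal drop more than 5 SD beyond the mean of the no-compound control wells, seen in both duplicate plates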;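 further: signal is fluorescence rise after thallium addition divided by baseline fluorescence; plate controls were assay buffer only for no effect and full block by chlorpromazine control for full effect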
HEK293 Tl ctr – second counter-screen for KCNK9 modulators: effect in non-induced cells | shares compounds with KCNK9 inh | non-induced KCNK9-HEK293, FluxOR thallium flux | inhibition, % at 10 µM | 4,900 compounds, 40% hits;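 active means thallium signal drop beyond 5 SD of the untreated control mean, on both duplicate plates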;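 further: plate controls were buffer only IC0 wells for no effect and SID17386958 at its maximal inhibitory level for full effect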
An asterisk follows results filed as active; i = inactive; . = no result shown; + = active, no number.

SMILES | KCNQ1 inh | hERG protect | KCNK9 inh | KCNK3 block | KCNQ1 act | Kir21 block | KCNQ1 inh valid | CHO KCNQ1 ctr | KCNQ2 spec | KCNQ1 KCNE1 spec | KCNK9 inh conf | Kir21 sel | HEK293 Tl ctr | others
Cc1ccc(C)c(NC(=O)/C(C#N)=C/c2ccc(Sc3nncn3C)c([N+](=O)[O-])c2)c1 | i | -5.2 | i | . | i | 1.87 | . | . | . | . | . | . | .
CCN(Cc1ccccc1)C(c1ccc(C)cc1)c1nnnn1C(C)(C)CC (centres undefined) | 8* | -10.5 | -12.8* | i | i | 0.01 | 111.5* | 0.413 | 112.0%* | 85.5%* | 58.5%* | i | 50.0%* | KCNQ1 ephys val=i
Cc1nnc(SCC(=O)Nc2nc(-c3ccc(F)cc3)cs2)[nH]c1=O | i | -9.0 | i | i | i | 1.53 | . | . | . | . | . | . | .
Cc1ccc(S(=O)(=O)CCC(=O)OCn2nnc3ccccc3c2=O)cc1 | i | -9.3 | i | i | i | -2.11 | . | . | . | . | . | . | .
CCOC(=O)c1ccc(NC(=O)Nc2ccc(F)cc2)cc1 | i | -9.4 | i | i | i | 0.99 | . | . | . | . | . | . | .
CCOc1cc(-c2nccc3cc(OC)c(OC)cc23)cc(OCC)c1OCC | i | -2.6 | i | i | i | -2.06 | . | . | . | . | . | . | .
O=C(COc1ccccc1Cl)c1ccc2c(c1)CCCC2 | 6* | -6.8 | i | i | i | 1.52 | 94.0* | 0.435 | 92.3%* | 119.0%* | i | i | 37.0%* | KCNQ1 ephys val=i
COc1ccc(-c2ocnc2C(=O)N2CCN(C(c3ccccc3)c3ccccc3)CC2)cc1 | 8* | -12.5 | -14.2* | i | i | -0.1 | 79.5* | 0.424 | 87.7%* | 94.5%* | 68.0%* | i | 36.5%*
O=C(NCC(=O)N1CCCC(C(F)(F)F)C1)c1cccs1 (centres undefined) | . | . | . | i | . | . | . | . | . | . | . | . | .
CC(=O)c1ccc2c(c1)C1C=CCC1C(c1cc3c(cc1Br)OCO3)N2 (centres undefined) | 8* | -21.7 | -8.66* | i | i | -1.1 | 139.5* | 0.418 | 99.3%* | 145.0%* | 50.0%* | i | 37.0%* | KCNQ1 ephys val=i
CCCn1c(=S)[nH]c2ccccc2c1=O | i | 0.5 | i | i | i | 0.64 | . | . | . | . | . | . | .
CC(=O)n1c2c(c3ccccc31)OC(N)=C(C#N)C2c1ccc(C(C)C)cc1 (centres undefined) | 8* | -9.4 | -9.22* | i | i | 1.37 | 114.5* | 0.381 | 101.3%* | 154.5%* | 33.0%* | i | 37.5%* | KCNQ1 ephys val=i
Cc1nnc2ccc(Oc3ccc(-c4ccccc4)cc3)nn12 | 9* | -17.3 | i | i | i | 0.08 | 67.0* | 0.468 | i | i | . | . | .
O=C(N/N=C/c1ccc(O)c(O)c1)NC12CC3CC(CC(C3)C1)C2 | i | -7.7 | i | i | i | 0.01 | . | . | . | . | . | . | .
CC(Cc1cccs1)NC(=S)Nc1ccc(Cl)cc1 (centres undefined) | 8* | -21.4 | -10.4* | i | i | -4.21* | 50.0* | 0.49 | 67.3%* | 65.5%* | 37.5%* | i | i
CC(C)(C)c1ccc(-c2nc(NCc3cccnc3)c3ccccc3n2)cc1 | 15* | -2.4 | -9.27* | i | i | 1.46 | 152.5* | 0.47 | 100.0%* | 186.0%* | 26.0%* | i | 41.5%* | KCNQ1 ephys val=i
CC(C)(C)c1nc(SCC(=O)c2ccccc2)c2ccccc2n1 | 9* | -18.7 | -9.04* | i | i | -0.33 | 84.5* | 0.679 | i | 58.5%* | 46.5%* | 51.0%* | 47.0%*
CCOc1ccc(OC(=O)NC(c2ccccc2)C(Cl)(Cl)Cl)cc1 (centres undefined) | 8* | -16.7 | i | i | i | 0.19 | 111.0* | 0.431 | 100.7%* | 168.5%* | i | i | i
Cc1cc(/C=C2\C(=N)N3N=C(S(C)(=O)=O)SC3=NC2=O)c(C)n1Cc1ccccc1 | i | -4.7 | i | i | i | 0.2 | . | . | . | . | i | i | i
CCOc1ccccc1NC(=O)C(NCC1CCCCC1)c1ccccc1 (centres undefined) | 10* | -29.3 | -8.9* | i | i | 2.92 | 131.0* | 0.383 | 125.3%* | 155.5%* | 45.5%* | i | 40.5%* | KCNQ1 ephys val=i
Cc1ccc(C(=O)N(C)Cc2nc3ccccc3c(=O)[nH]2)cc1NC(=O)c1ccco1 | . | . | . | i | . | . | . | . | . | . | . | . | .
O=C(CSc1nn(-c2ccc(Cl)cc2)c(=S)s1)NCC1CCCO1 (centres undefined) | i | -10.2 | i | i | i | -0.12 | . | . | . | . | . | . | .
CCn1cc(Br)c(C(=O)Nc2cccc(Cl)c2)n1 | i | -5.9 | -12.2* | i | i | -1.65 | . | . | . | . | 63.0%* | i | 33.0%*
O=C(c1sc2ccccc2c1Cl)N1CCN(c2ccccc2F)CC1 | i | -7.3 | i | i | i | -0.62 | . | . | . | . | i | i | i
COc1ccc(S(=O)(=O)Nc2ccccc2C(=O)NCc2cccnc2)cc1 | i | -3.5 | i | i | i | -0.01 | . | . | . | . | . | . | .
Cc1csc2c(N3CCN(C(=O)Nc4ccccc4)CC3)ncnc12 | i | -11.3 | i | i | i | 1.11 | . | . | . | . | . | . | .
O=C1Cc2cc(S(=O)(=O)Nc3ccc(N4CCOCC4)cc3)ccc2N1 | . | . | . | i | . | . | . | . | . | . | . | . | .
CC1(C)Cc2ccccc2-c2nc(-c3ccccc3)oc(=O)c21 | 10* | -14.1 | i | i | i | -1.01 | 101.5* | 0.442 | 99.0%* | 130.0%* | . | . | .

Screening data: PubChem, Johns Hopkins Ion Channel Center
